Experimental data published in ChEMBL document CHEMBL4270573, “Novel nicotinoyl pyrazoline derivates bearing N-methyl indole moiety as antitumor agents: Design, synthesis and evaluation” (Eur J Med Chem, 2018).
Active and inactive are the calls of the source. The rule behind the calls is not given here.

What was measured:
[1] = tested on: HeLa; experiment: Cell cycle arrest in human HeLa cells assessed as accumulation at G2/M phase at 0.020 uM after 24 hrs by propidium iodide staining based flow cytometric analysis (reference value: 17.72%); type: functional
In short: (§1)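 HepG2 and HeLa cells were exposed to 0, 0.020, 0.040, 0.060, 0.080 or 0.10 µM for 6, 12 or 24 h. DNA content was stained with propidium iodide and analysed by flow cytometry to give the percentage of cells in G0/G1, S and G2/M phases; sub-G1 cells were also recorded.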

[2] = tested on: HepG2; experiment: Cell cycle arrest in human HepG2 cells assessed as accumulation at G0/G1 phase at 0.040 uM after 24 hrs by propidium iodide staining based flow cytometric analysis (reference value: 55.63%); type: functional; in short: as §1
[3] = tested on: HepG2; experiment: Induction of apoptosis in human HepG2 cells assessed as viable cells at 0.080 uM after 24 hrs by Annexin V-FITC/propidium iodide staining based flow cytometric analysis (reference value: 94.5%); type: functional; conditions: HepG2, 24 h, read-out: Activity
In short: (§2)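 HepG2 and HeLa cells were exposed to 0, 0.02, 0.040, 0.060, 0.080 and 0.10 µM for 6, 12 and 24 h. Cells were double-stained with Annexin V-FITC/PI and read by flow cytometry. Apoptotic rate was the percentage of FITC-positive cells, counting early plus late apoptotic.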

[4] = tested on: HeLa; experiment: Cell cycle arrest in human HeLa cells assessed as accumulation at G2/M phase at 0.060 uM after 24 hrs by propidium iodide staining based flow cytometric analysis (reference value: 17.72%); type: functional; in short: as §1
[5] = molecular target: T1, Tubulin (Homo sapiens) (UniProt P68371+Q9H4B7+P0DPH7+P68366+Q13509+Q71U36+P04350+Q3ZCM7+P07437+P68363+Q9BQE3+Q6PEY2+Q13885+Q9BVA1+Q9BUF5); experiment: Inhibition of tubulin polymerization in human HepG2 cells assessed as mitotic catastrophe formation at 0.04 to 0.1 uM after 12 hrs by DAPI staining based immunofluorescence confocal laser scanning microscopic analysis; type: cell-based
[6] = tested on: HeLa; experiment: Cell cycle arrest in human HeLa cells assessed as accumulation at G2/M phase at 0.080 uM after 12 hrs by propidium iodide staining based flow cytometric analysis relative to control; type: functional; in short: as §1
[7] = tested on: HeLa; experiment: Induction of apoptosis in human HeLa cells assessed as late apoptotic cells at 0.080 uM after 24 hrs by Annexin V-FITC/propidium iodide staining based flow cytometric analysis (reference value: 4.98%); type: functional; in short: as §2
[8] = tested on: Mus musculus; experiment: Toxicity in nude mouse xenografted with human HeLa cells assessed as edema in spleen at 10 to 20 mg/kg, ip after 14 days by hematoxylin and eosin staining based microscopic analysis; type: organism-based; conditions: in vivo, 336 h
[9] = tested on: HeLa; experiment: Cell cycle arrest in human HeLa cells assessed as accumulation at G0/G1 phase at 0.10 uM after 24 hrs by propidium iodide staining based flow cytometric analysis (reference value: 66.26%); type: functional; in short: as §1
[10] = tested on: HeLa; experiment: Cell cycle arrest in human HeLa cells assessed as accumulation at G0/G1 phase at 0.040 uM after 24 hrs by propidium iodide staining based flow cytometric analysis (reference value: 66.26%); type: functional; in short: as §1
[11] = Selectivity index, ratio of CC50 for HEK293T cells to GI50 for human HeLa cells; type: toxicity; conditions: HEK293T cells and HeLa cells, read-out: Selectivity Index
In short: (§3)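 Ratio CC50/GI50: CC50 is the concentration reducing non-tumour 293T cell proliferation by 50%; GI50 is the concentration reducing cancer cell proliferation by 50%.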

[12] = tested on: Mus musculus; experiment: Nephrotoxicity in nude mouse xenografted with human HeLa cells assessed as edema in kidney at 10 to 20 mg/kg, ip after 14 days by hematoxylin and eosin staining based microscopic analysis; type: toxicity, organism-based; conditions: in vivo, 336 h
[13] = Selectivity index, ratio of CC50 for HEK293T cells to GI50 for human MCF7 cells; type: toxicity; conditions: HEK293T cells and MCF7 cells, read-out: Selectivity Index; in short: as §3
[14] = tested on: HeLa; experiment: Induction of apoptosis in human HeLa cells assessed as viable cells at 0.080 uM after 24 hrs by Annexin V-FITC/propidium iodide staining based flow cytometric analysis (reference value: 88.6%); type: functional; conditions: read-out: Activity; in short: as §2
[15] = molecular target: T1, Tubulin (Homo sapiens); experiment: Inhibition of tubulin polymerization in human HepG2 cells assessed as abnormal microtubule network formation at 0.04 to 0.1 uM after 12 hrs by DAPI staining based immunofluorescence confocal laser scanning microscopic analysis; type: cell-based
[16] = tested on: HepG2; experiment: Cell cycle arrest in human HepG2 cells assessed as accumulation at G2/M phase at 0.060 uM after 24 hrs by propidium iodide staining based flow cytometric analysis (reference value: 20.17%); type: functional; in short: as §1
[17] = tested on: HeLa; experiment: Growth inhibition of human HeLa cells after 48 hrs by MTT assay; type: functional
In short: (§4)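 Proliferation read-out; GI50 taken as the concentration giving 50% reduction of cancer cell proliferation.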

[18] = tested on: MCF7; experiment: Growth inhibition of human MCF7 cells after 48 hrs by MTT assay; type: functional; conditions: MCF7, 48 h; in short: as §4
[19] = molecular target: T1, Tubulin (Homo sapiens); experiment: Inhibition of tubulin polymerization in human HepG2 cells assessed as multinucleated cell formation at 0.04 to 0.1 uM after 12 hrs by DAPI staining based immunofluorescence confocal laser scanning microscopic analysis
[20] = tested on: HeLa; experiment: Antitumor activity against human HeLa cells xenografted in nude mouse assessed as tumor volume at 10 mg/kg, ip after 14 days (reference value: 2292.17 mm3); type: functional
[21] = tested on: HeLa; experiment: Cell cycle arrest in human HeLa cells assessed as accumulation at G0/G1 phase at 0.060 uM after 24 hrs by propidium iodide staining based flow cytometric analysis (reference value: 66.26%); type: functional; in short: as §1
[22] = tested on: HeLa; experiment: Induction of apoptosis in human HeLa cells assessed as necrotic cells at 0.080 uM after 24 hrs by Annexin V-FITC/propidium iodide staining based flow cytometric analysis (reference value: 0.242%); type: functional; in short: as §2
[23] = Selectivity index, ratio of CC50 for HEK293T cells to GI50 for human HepG2 cells; type: toxicity; conditions: HEK293T cells and HepG2 cells, read-out: Selectivity Index; in short: as §3
[24] = molecular target: T1, Tubulin (Homo sapiens); experiment: Inhibition of tubulin polymerization in human HeLa cells assessed as abnormal microtubule network formation at 0.04 to 0.1 uM after 12 hrs by DAPI staining based immunofluorescence confocal laser scanning microscopic analysis; type: cell-based
[25] = tested on: HepG2; experiment: Cell cycle arrest in human HepG2 cells assessed as accumulation at G2/M phase after 6 to 24 hrs by propidium iodide staining based flow cytometric analysis; type: functional; in short: as §1
[26] = tested on: Mus musculus; experiment: Toxicity in nude mouse xenografted with human HeLa cells assessed as necrosis in spleen at 10 to 20 mg/kg, ip after 14 days by hematoxylin and eosin staining based microscopic analysis; type: organism-based; conditions: in vivo, 336 h
[27] = tested on: HepG2; experiment: Induction of apoptosis in human HepG2 cells assessed as early apoptotic cells at 0.10 uM after 24 hrs by Annexin V-FITC/propidium iodide staining based flow cytometric analysis (reference value: 2.31%); type: functional; in short: as §2
[28] = tested on: HeLa; experiment: Induction of apoptosis in human HeLa cells assessed as necrotic cells at 0.020 uM after 24 hrs by Annexin V-FITC/propidium iodide staining based flow cytometric analysis (reference value: 0.242%); type: functional; in short: as §2
[29] = tested on: Mus musculus; experiment: Toxicity in nude mouse xenografted with human HeLa cells assessed as ulceration at 10 to 20 mg/kg, ip after 14 days; type: organism-based; conditions: in vivo, 336 h

## COc1cccc(C2=NN(C(=O)c3ccc(C)nc3)C(c3cn(C)c4ccc(OC)cc34)C2)c1 (centres undefined)
[1]
  Activity: 21.23%
[2]
  Activity: 28.39%
[3]
  viability at 0.08 µM: 81.4%
[4]
  Activity: 65.43%
[5]
  inhibition: Active
[6]
  Activity: 66.08%
[7]
  Activity: 7.03%
[8]
  Activity: Non-Toxic
[9]
  Activity: 6.19%
[10]
  Activity: 49.63%
[11]
  selectivity ratio: 3 to 10
[12]
  Activity: Non-Toxic
[13]
  selectivity ratio: 3 to 10
[14]
  viability at 0.08 µM: 61.8%
[15]
  inhibition: Active
[16]
  Activity: 41.92%
[17]
  GI50: 34 nM
[18]
  GI50: 90 nM
[19]
  inhibition: Active
[20]
  Activity: 1213.02 mm3
[21]
  Activity: 8.57%
[22]
  Activity: 1.02%
[23]
  selectivity ratio: 3 to 10
[24]
  inhibition: Active
[25]
  Activity: Dose-dependent effect
[26]
  Activity: Non-Toxic
[27]
  Activity: 18.5%
[28]
  Activity: 0.12%
[29]
  Activity: Non-Toxic
